Results on five molecules are retold here after ChEMBL document CHEMBL3046693, “Discovery and characterization of sulfoxaflor, a novel insecticide targeting sap-feeding pests” (J Agric Food Chem, 2011).

The test system of data set [1] is Bemisia tabaci. The experiment in a line: Insecticidal activity against Bemisia tabaci SUD-S (sweet potato whitefly) by leaf disk bioassay. Format: functional. The following applies: foliar.
Data set [2] relates to Bemisia tabaci. The experiment in a line: Insecticidal activity against Bemisia tabaci DAS (sweet potato whitefly) lab strain by leaf disk bioassay. Format: functional. The following applies: foliar.
Data set [3] concerns Bemisia tabaci. The experiment in a line: Insecticidal activity against rothamsted-resistant Bemisia tabaci Q-biotype R-CHLORAKA (sweet potato whitefly) by leaf disk bioassay. Format: functional. The following applies: foliar.
The subject of data set [4] is Myzus persicae. The experiment in a line: Insecticidal activity against Myzus persicae S-USIL (green peach aphid) by leaf disk bioassay. The data set is classed as functional. The following applies: foliar.
The test system of data set [5] is Bemisia tabaci. Kind of data set: Resistance index, ratio of LC50 for rothamsted-resistant Bemisia tabaci Q-biotype R-CHLORAKA (sweet potato whitefly) to LC50 for Bemisia tabaci SUD-S. Format: functional.
For data set [6], the system named is Myzus persicae. Kind of data set: Resistance index, ratio of LC50 for drug resistant Myzus persicae R-4013A (green peach aphid) to LC50 for Myzus persicae S-USIL. Format: functional.
Another data set deals with Aphis gossypii. The experiment in a line: Insecticidal activity against Aphis gossypii (cotton aphid) DAS lab strain by leaf disk bioassay. The data set is classed as functional. As to conditions: foliar.
The test system of data set [7] is Myzus persicae. Kind of data set: Insecticidal activity against Myzus persicae (green peach aphid) DAS lab strain by leaf disk bioassay. The following applies: foliar. Format: functional.
Data set [8] has as its system Myzus persicae. Kind of data set: Insecticidal activity against drug resistant Myzus persicae R-4013A (green peach aphid) by leaf disk bioassay. Format: functional. As to conditions: foliar.
Data set [9] deals with CYP6G1. The experiment in a line: Drug metabolism in Drosophila melanogaster D.mel-2 cells over-expressing in CYP6G1 assessed as drug recovery measured 24 hr post dose by HPLC method. Format: ADME. The following applies: D.mel-2 cells over-expressing CYP6G1, read-out: Drug recovery.
A short description of data set [10]: (§1) Drug metabolism in Drosophila melanogaster D.mel-2 cells deficient in CYP6G1 assessed as drug recovery measured 24 hr post dose by HPLC method. The following applies: 24 h. The data set is classed as ADME.
Data set [11] has as its system Bemisia tabaci. The experiment in a line: Resistance index, ratio of LC50 for DAS insecticide-resistant Bemisia tabaci B-biotype R-PB (sweet potato whitefly) to LC50 for drug sensitive Bemisia tabaci DAS lab strain. The data set is classed as functional.
Data set [12] has as its system Bemisia tabaci. Kind of data set: Resistance index, ratio of LC50 for drug resistant rothamsted-resistant Bemisia tabaci R-4991BT1 (sweet potato whitefly) to LC50 for DAS-susceptible Bemisia tabaci S-4971BT1. The data set is classed as functional.
In data set [13] the test system is Bemisia tabaci. Kind of data set: Insecticidal activity against Bemisia tabaci S-4971BT1 (sweet potato whitefly) by leaf disk bioassay. The following applies: S-4971BT1, foliar. The data set is classed as functional.
In data set [14] the test system is Myzus persicae. The experiment in a line: Insecticidal activity against Myzus persicae (green peach aphid) infested UV irradiated leaves of pepper plant exposed to compound at 124 ppm assessed as insect control efficacy post 7 days UV exposure relative to untreated control. Format: functional. In outline:
(§2)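 Aphid control on treated UV-exposed pepper leaves scored 3 days after infestation; four replicates per treatment and time point.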

In data set [15] the test system is Bemisia tabaci. Kind of data set: Insecticidal activity against DAS-susceptible Bemisia tabaci S-4971BT1 (sweet potato whitefly) by leaf disk bioassay. The data set is classed as functional. The following applies: S-4971BT1, foliar.
The test system of data set [16] is Myzus persicae. The experiment in a line: Insecticidal activity against Myzus persicae (green peach aphid) infested UV irradiated leaves of pepper plant exposed to compound at 124 ppm assessed as insect control efficacy post 3 days UV exposure relative to untreated control. Format: functional. In outline: as §2
Data set [17] has as its system Bemisia tabaci. Kind of data set: Resistance index, ratio of LC50 for rothamsted-resistant Bemisia tabaci Q-biotype R-4971BT9 (sweet potato whitefly) to LC50 for Bemisia tabaci S-4971BT1. The data set is classed as functional.
In data set [18] the test system is Myzus persicae. Kind of data set: Insecticidal activity against Myzus persicae (green peach aphid) infested UV irradiated leaves of pepper plant exposed to compound at 124 ppm assessed as insect control efficacy post 0 day UV exposure relative to untreated control. Format: functional. In outline: as §2
The subject of data set [19] is Bemisia tabaci. The experiment in a line: Insecticidal activity against DAS insecticide-resistant Bemisia tabaci B-biotype R-PBI (sweet potato whitefly) by leaf disk bioassay. The data set is classed as functional. As to conditions: foliar.
The subject of data set [20] is Bemisia tabaci. The experiment in a line: Insecticidal activity against rothamsted-resistant Bemisia tabaci Q-biotype R-4971BT9 (sweet potato whitefly) by leaf disk bioassay. The data set is classed as functional. The following applies: Q-biotype R-4971BT9, foliar.
The next data set relates to Drosophila melanogaster. The experiment in a line: Activation of Drosophila melanogaster nicotinic acetylcholine receptor alpha2 expressed in Xenopus laevis co-expressing chicken nicotinic acetylcholine receptor beta2 subunit by electrophysiology method. The gist of the method: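 Drosophila α2 cRNA co-injected with chicken β2 and C. elegans ric-3 chaperone into defolliculated X. laevis oocytes (≤50 nL at 1 ng/nL). Oocytes held singly in ND-96 (pH 7.6) at 18 °C and recorded 1-4 days after injection on an automated oocyte recording system.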

The subject of data set [21] is Bemisia tabaci. The experiment in a line: Insecticidal activity against rothamsted-resistant Bemisia tabaci R-4991BT1 (sweet potato whitefly) by leaf disk bioassay. The data set is classed as functional. As to conditions: R-4991BT1, foliar.
For data set [22], the system named is Bemisia tabaci. Kind of data set: Insecticidal activity against drug sensitive Bemisia tabaci DAS (sweet potato whitefly) lab strain by leaf disk bioassay. The data set is classed as functional. As to conditions: foliar.
Data set [23] relates to CYP6G1. The data set is described as §1. The following applies: D.mel-2 cells deficient in CYP6G1, read-out: Drug recovery. The data set is classed as ADME.
Data set [24] is described as follows: Stability assessed as half life for photolysis in UV chamber at 1000 ppm by HPLC method. The data set is classed as physicochemical.
Data set [25] has as its system Myzus persicae. The experiment in a line: Displacement of [3H]imidacloprid from nicotinic acetylcholine receptor in Myzus persicae (green peach aphid) homogenates by scintillation counting. In outline:
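Frozen (-80 °C) aphids homogenized at 4 °C in sucrose/Tris/EDTA/PMSF buffer (pH 7.2), filtered, spun 3500 rpm 15 min then 17500 rpm 20 min (4 °C). Pellet resuspended in 120 mM NaCl, 50 mM Tris (pH 7.4). ~2 nM [3H]IMI, 70 μg protein/well and competitor for 60 min at ~22 °C. Protein-started, filtration-stopped, scintillation-counted; total and filter binding measured.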

Molecules are shown by their SMILES. In brackets after ≈: the same amount, converted by molar mass. Activity calls are given as the source filed them. No cut-off for these calls is given here.

Turning to `CC(c1ccc(Cl)nc1)S(C)(=O)=NC#N` (configuration not stated), the LC50 worked out at 4.48 µg/mL (≈ 18.4 µM) in the data set on Bemisia tabaci [1]; 0.29 µg/mL (≈ 1.19 µM) in the data set with Bemisia tabaci [2]; 13.2 µg/mL (≈ 54.2 µM) in the data set with Bemisia tabaci [3]; 62.3 µg/mL (≈ 256 µM) in the data set with Myzus persicae [4]; 3 µg/mL (≈ 12.3 µM) in the data set on Aphis gossypii; 0.374 µg/mL (≈ 1.53 µM) with Myzus persicae [7]. The molecule also displayed an LC50 in the data set with Myzus persicae [8] of 12.5 µg/mL (≈ 51.3 µM). Moreover, the RatioLC50 is reported as 2.9 in the data set with Bemisia tabaci [5] and 0.2 in the data set with Myzus persicae [6].

Consider `C/C(=N\C#N)N(C)Cc1ccc(Cl)nc1` [ACETAMIPRID], for which the remaining at 24 h with CYP6G1 [9] was 0%. In addition, the Drug recovery in data set [10] is 122.7%.

For `O=[N+]([O-])/N=C1\NCCN1Cc1ccc(Cl)nc1` [IMIDACLOPRID], the LC50 is 1.23 µg/mL (≈ 4.81 µM) in the data set on Bemisia tabaci [1]; 0.37 µg/mL (≈ 1.45 µM) in the data set with Bemisia tabaci [2]; over 1000 µg/mL in the data set on Bemisia tabaci [3]; 0.896 µg/mL (≈ 3.5 µM) with Myzus persicae [4]; 4.4 µg/mL (≈ 17.2 µM) in the data set with Bemisia tabaci [13]; 4.4 µg/mL (≈ 17.2 µM) in the data set with Bemisia tabaci [15]. Also, the LC50 in the data set with Aphis gossypii is 7.8 µg/mL (≈ 30.5 µM); with Myzus persicae [7], 0.09 µg/mL (≈ 0.352 µM); in the data set on Bemisia tabaci [19], 174 µg/mL (≈ 681 µM); in the data set on Bemisia tabaci [20], 4500 µg/mL (≈ 17600 µM); in the data set with Myzus persicae [8] it was 15.3 µg/mL (≈ 59.8 µM); in the data set on Bemisia tabaci [21], over 1000 µg/mL. In addition, the LC50 with Bemisia tabaci [22] was determined as 0.2 µg/mL (≈ 0.782 µM). Also, the RatioLC50 was 870 in the data set with Bemisia tabaci [11]; over 230 in the data set on Bemisia tabaci [12]; over 833 with Bemisia tabaci [5]; 17.1 in the data set on Myzus persicae [6]; 1022 with Bemisia tabaci [17]. Besides, the Efficacy in the data set on Myzus persicae [14] is 21%; in the data set on Myzus persicae [16], 42%; in the data set with Myzus persicae [18], 100%. In addition, in the data set with Drosophila melanogaster, the result was Active.

With `O=[N+]([O-])NC1=NCCN1Cc1ccc(Cl)nc1` [IMIDACLOPRID], the values for the remaining at 24 h in the data set on CYP6G1 [9] and with CYP6G1 [23] were 4.5% and 115%, respectively. The half-life at 1000 ppm in data set [24] is 7 h.

`CC(c1ccc(C(F)(F)F)nc1)S(C)(=O)=NC#N` (configuration not stated) [SULFOXAFLOR]: the LC50 in the data set with Bemisia tabaci [1] was 1.8 µg/mL (≈ 6.49 µM); with Bemisia tabaci [2] it was 0.85 µg/mL (≈ 3.07 µM); in the data set with Bemisia tabaci [3] it was 5 µg/mL (≈ 18 µM); with Myzus persicae [4], 4.13 µg/mL (≈ 14.9 µM); in the data set with Bemisia tabaci [13] it was 18 µg/mL (≈ 64.9 µM); in the data set with Bemisia tabaci [15] it was 18 µg/mL (≈ 64.9 µM). The LC50 in the data set with Aphis gossypii stood at 0.2 µg/mL (≈ 0.721 µM); in the data set with Myzus persicae [7], 0.074 µg/mL (≈ 0.267 µM); in the data set with Bemisia tabaci [19], 6.4 µg/mL (≈ 23.1 µM); in the data set on Bemisia tabaci [20], 39 µg/mL (≈ 141 µM); with Myzus persicae [8], 1.52 µg/mL (≈ 5.48 µM); in the data set on Bemisia tabaci [21], 28 µg/mL (≈ 101 µM). In the data set with Bemisia tabaci [22], this molecule registered an LC50 of 2.8 µg/mL (≈ 10.1 µM). The remaining at 24 h came out at 108% in the data set on CYP6G1 [9] and 105% with CYP6G1 [23]. Further, the RatioLC50 in the data set with Bemisia tabaci [11] worked out at 2.3; in the data set on Bemisia tabaci [12] it was 1.6; in the data set with Bemisia tabaci [5] it was 2.8; with Myzus persicae [6], 0.37; in the data set on Bemisia tabaci [17], 2.2. The Efficacy in the data set with Myzus persicae [14] amounted to 90%; in the data set with Myzus persicae [16], 100%; with Myzus persicae [18], 100%. In [24], the half-life at 1000 ppm is 88 h. For the same molecule, the result with Drosophila melanogaster and in the data set on Myzus persicae [25] was Active.
